The values that follow come from ChEMBL document CHEMBL1125520, “Improved brain delivery of AZT using a glycosyl phosphotriester prodrug” (1992).

Experiment [1] relates to Mus musculus. Briefly: In Vivo detection in Mice brains after oral administration of 41.63 mg/kg detected in the form of AZT phosphodiester 2 after 2 hr. Format: functional.
Experiment [2] concerns Mus musculus. As to the kind of experiment: In Vivo detection of total AZT in Mice plasma after oral administration of 41.63 mg/kg after 2 hr. The experiment is classed as functional, organism-based. Set-up: dose 41.63 mg/kg. In short, it runs like this:
(§1)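 Male Swiss mice (18–20 g, six weeks old) given the test substance or vehicle ([…]) by gavage as a 3 mM solution (1.5 µmol/mouse). Aortic blood was collected into heparinized tubes at 0.5–48 h and centrifuged at 13000g for 10 min. Plasma was stored at -22 °C and analysed by HPLC. Three mice were used per time point, in triplicate. Values were not corrected for recovery.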

Experiment [3] relates to Mus musculus. As to the kind of experiment: In Vivo detection of total AZT in Mice plasma after oral administration of 41.63 mg/kg after 24 hr. Also on record: dose 41.63 mg/kg. The experiment is classed as functional, organism-based. The essentials:
as §1

Experiment [4] deals with Mus musculus. As to the kind of experiment: In Vivo detection in Mice plasma after oral administration of 41.63 mg/kg detected in the form of AZT phosphodiester 2 after 24 hr. Also on record: dose 41.63 mg/kg. Format: functional, organism-based.
In experiment [5] the test system is Mus musculus. Briefly: In Vivo detection in Mice plasma after oral administration of 41.63 mg/kg detected in the form of AZT 5`-P after 1 hr. The experiment is classed as functional, organism-based. Set-up: dose 41.63 mg/kg.
The subject of experiment [6] is Mus musculus. As to the kind of experiment: In Vivo detection in Mice brains after oral administration of 41.63 mg/kg detected in the form of AZT phosphodiester 2 after 1 hr. Format: functional.
For experiment [7], the system named is Mus musculus. As to the kind of experiment: In Vivo detection in Mice brains after oral administration of 41.63 mg/kg detected in the form of AZT phosphodiester 2 after 4 hr. Format: functional.
The subject of experiment [8] is Mus musculus. Briefly: In Vivo detection in Mice plasma after oral administration of 41.63 mg/kg detected in the form of AZT phosphodiester 2 after 48 hr. Also on record: dose 41.63 mg/kg. Format: functional, organism-based.
Experiment [9] has as its system Mus musculus. As to the kind of experiment: In Vivo detection in Mice brains after oral administration of 41.63 mg/kg detected in the form of AZT 5`-P after 48 hr. The experiment is classed as functional.
Experiment [10] deals with Mus musculus. As to the kind of experiment: In Vivo detection of total AZT in Mice brains after oral administration of 41.63 mg/kg after 48 hr. Format: functional. In short, it runs like this:
(§2)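 Male Swiss mice (18–20 g) dosed orally with a 3 mM solution in […] vehicle; decapitated at 0.5–48 h. Brains were homogenized in acetonitrile-water (3:1), centrifuged at 6000g for 40 min at 4 °C, lyophilized, redissolved in water and filtered (0.45 µm). Reversed-phase C18 column-switching HPLC with diode-array detection; standard spiking; vehicle-fed controls. Three mice per point, triplicates.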

Experiment [11] deals with Mus musculus. Briefly: In Vivo detection in Mice brains after oral administration of 58.33 mg/kg detected in the form of AZT after 8 hr. The experiment is classed as functional.
In experiment [12] the test system is Mus musculus. Briefly: In Vivo detection in Mice brains after oral administration of 58.33 mg/kg detected in the form of AZT phosphodiester 2 after 4 hr. Format: functional.
Experiment [13] relates to Mus musculus. As to the kind of experiment: In Vivo detection in Mice plasma after oral administration of 58.33 mg/kg detected in the form of AZT after 24 hr. Set-up: dose 58.33 mg/kg. The experiment is classed as functional, organism-based.
In experiment [14] the test system is Mus musculus. As to the kind of experiment: In Vivo detection in Mice brains after oral administration of 58.33 mg/kg detected in the form of AZT after 24 hr. Format: functional.
The subject of experiment [15] is Mus musculus. As to the kind of experiment: In Vivo detection of total AZT in Mice brains after oral administration of 58.33 mg/kg after 24 hr. The experiment is classed as functional. In short, it runs like this: as §2
For experiment [16], the system named is Mus musculus. As to the kind of experiment: In Vivo detection in Mice plasma after oral administration of 58.33 mg/kg detected in the form of AZT 5`-P after 0.5 hr. The experiment is classed as functional, organism-based. Also on record: dose 58.33 mg/kg.

In the case of `Cc1cn([C@H]2C[C@H](N=[N+]=[N-])[C@@H](COP(=O)(O)OCCO[C@H]3O[C@H](CO)[C@@H](O)[C@H](O)[C@@H]3O)O2)c(=O)[nH]c1=O`, the Brain content in [1] was determined as 5.2 nM ml-1; in experiment [6] it was 16.5 nM ml-1; in experiment [7], 7.9 nM ml-1; in experiment [9] it was 48.5 nmol/g; in experiment [10], 51.8 nM ml-1. The Plasma content came out at 19.7 nM ml-1 in experiment [2]; 26.8 nM ml-1 in [3]; 0 nM ml-1 in experiment [4]; 20 nM ml-1 in experiment [5]; 0 nM ml-1 in experiment [8].

`CCCCCCCCCCCCCCCCOP(=O)(OCCO[C@H]1O[C@H](CO)[C@@H](O)[C@H](O)[C@@H]1O)OCC1OC(n2cc(C)c(=O)[nH]c2=O)CC1N=[N+]=[N-]` (stereo partly specified): the Brain content in [11] amounted to 2 nmol/g; in experiment [12] it was 7.1 nmol/g; in experiment [14] it was 1.4 nmol/g; in [15], 87.9 nM ml-1. Besides, the Plasma content in experiment [13] worked out at 0 nM ml-1; in [16], 12.1 nM ml-1.
